# Results reported in ChEMBL document CHEMBL5303300, “EUbOPEN Chemogenomics Library - Multiplex” (2023).
# Several values for one entry are separate records, joined by “and”; a condition that tells them apart may be missing. Equal entries are not always repeated.
# Columns and labels:
# Format in all cases: toxicity, cell-based
# [1] = tested on: U2OS; assay: Multiplex assay against U2OS; settings: human, number of replicates 2
# Summary of the method: (§1)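 Per cents of healthy-nucleus cells form the tubulin, mitochondrial-mass and membrane-permeability phenotype values. Live cells were stained at seeding with Hoechst33342, BioTracker Green Microtubule Cytoskeleton Dye, MitoTracker Red and Annexin V Alexa Fluor 680. After compound addition they were imaged on a CQ1 microscope at 37°C and 5% CO2, and CellPathfinder machine-learning gating split them into Hoechst high-intensity objects or normal cells, normal cells into healthy, pyknosed or fragmented nuclei, and pyknosed cells into mitotic or apoptotic.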
# [2] = tested on: Fibroblast; assay: Multiplex assay against human fibroblast; settings: number of replicates 2; summary of the method: as §1
# [3] = tested on: HEK-293T; assay: Multiplex assay against HEK293T; settings: human, number of replicates 2; summary of the method: as §1
# [4] = 12 h, 1 µM, compound concentration 1 uM
# [5] = 12 h, 10 µM, compound concentration 10 uM
# [6] = 24 h, 1 µM, compound concentration 1 uM
# [7] = 24 h, 10 µM, compound concentration 10 uM
# [8] = 48 h, 1 µM, compound concentration 1 uM
# [9] = 48 h, 10 µM, compound concentration 10 uM
compound,measurement,setting,value
CS(=O)(=O)c1ccc(C(=O)Nc2cccc(COc3ccc(Br)cc3CNCCO)c2)c(Cl)c1.O=CO,Population Apoptotic (%),[1]; [4],50% and 66%
same,Population Healthy Nuclei (%),[1]; [4],74% and 84%
same,Population Mitotic Cells (%),[1]; [4],50% and 33%
same,Population Apoptotic (%),[1]; [5],66% and 50%
same,Population Healthy Nuclei (%),[1]; [5],73%
same,Population Mitotic Cells (%),[1]; [5],33% and 50%
same,Population Apoptotic (%),[1]; [6],75% and 87%
same,Population Healthy Nuclei (%),[1]; [6],79% and 82%
same,Population Mitotic Cells (%),[1]; [6],25% and 12%
same,Population Pyknosed Nuclei (%),[1]; [6],15%
same,Population Apoptotic (%),[1]; [7],66% and 74%
same,Population Healthy Nuclei (%),[1]; [7],59% and 66%
same,Population Mitotic Cells (%),[1]; [7],33% and 25%
same,Population Pyknosed Nuclei (%),[1]; [7],34% and 27%
same,Population Apoptotic (%),[1]; [8],83%
same,Population Healthy Nuclei (%),[1]; [8],83% and 88%
same,Population Mitotic Cells (%),[1]; [8],36% and 16%
same,Population Pyknosed Nuclei (%),[1]; [8],9%
same,Population Apoptotic (%),[1]; [9],91% and 85%
same,Population Healthy Nuclei (%),[1]; [9],46% and 62%
same,Population Mitotic Cells (%),[1]; [9],8%
same,Population Pyknosed Nuclei (%),[1]; [9],45% and 27%
same,Population Apoptotic (%),[2]; [4],37% and 48%
same,Population Hoechst High Intensity Objects (%),[2]; [4],0%
same,Population Mitotic Cells (%),[2]; [4],62% and 51%
same,Total Cell Count,[2]; [4],153 and 242
same,Population Apoptotic (%),[2]; [5],58% and 47%
same,Population Hoechst High Intensity Objects (%),[2]; [5],0%
same,Population Mitotic Cells (%),[2]; [5],41% and 52%
same,Population Pyknosed Nuclei (%),[2]; [5],28%
same,Total Cell Count,[2]; [5],238 and 244
same,Population Apoptotic (%),[2]; [6],70% and 59%
same,Population Hoechst High Intensity Objects (%),[2]; [6],0%
same,Population Mitotic Cells (%),[2]; [6],30% and 40%
same,Population Pyknosed Nuclei (%),[2]; [6],20% and 18%
same,Total Cell Count,[2]; [6],148 and 236
same,Population Apoptotic (%),[2]; [7],80% and 67%
same,Population Hoechst High Intensity Objects (%),[2]; [7],2% and 0%
same,Population Mitotic Cells (%),[2]; [7],20% and 32%
same,Population Pyknosed Nuclei (%),[2]; [7],28%
same,Total Cell Count,[2]; [7],232 and 267
same,Population Apoptotic (%),[2]; [8],80% and 74%
same,Population Hoechst High Intensity Objects (%),[2]; [8],0%
same,Population Mitotic Cells (%),[2]; [8],19% and 25%
same,Population Pyknosed Nuclei (%),[2]; [8],16% and 15%
same,Total Cell Count,[2]; [8],153 and 246
same,Population Apoptotic (%),[2]; [9],85% and 77%
same,Population Hoechst High Intensity Objects (%),[2]; [9],2% and 0%
same,Population Mitotic Cells (%),[2]; [9],22%
same,Total Cell Count,[2]; [9],247 and 259
same,Population Apoptotic (%),[3]; [4],64% and 58%
same,Population Healthy Nuclei (%),[3]; [4],78% and 83%
same,Population Mitotic Cells (%),[3]; [4],35% and 41%
same,Total Cell Count,[3]; [4],423 and 657
same,Population Apoptotic (%),[3]; [5],66%
same,Population Healthy Nuclei (%),[3]; [5],81% and 80%
same,Population Mitotic Cells (%),[3]; [5],33%
same,Total Cell Count,[3]; [5],566 and 616
same,Population Apoptotic (%),[3]; [6],42% and 53%
same,Population Healthy Nuclei (%),[3]; [6],83% and 80%
same,Population Mitotic Cells (%),[3]; [6],57% and 46%
same,Total Cell Count,[3]; [6],974 and 659
same,Population Apoptotic (%),[3]; [7],65% and 72%
same,Population Healthy Nuclei (%),[3]; [7],78% and 75%
same,Population Mitotic Cells (%),[3]; [7],34% and 28%
same,Total Cell Count,[3]; [7],498 and 611
same,Population Apoptotic (%),[3]; [8],36% and 25%
same,Population Healthy Nuclei (%),[3]; [8],82% and 85%
same,Population Mitotic Cells (%),[3]; [8],63% and 75%
same,Total Cell Count,[3]; [8],1468 and 2063
same,Population Apoptotic (%),[3]; [9],82%
same,Population Healthy Nuclei (%),[3]; [9],77% and 78%
same,Population Mitotic Cells (%),[3]; [9],36% and 17%
same,Total Cell Count,[3]; [9],828 and 933
